Bioassay records: PubChem, several laboratories
UHRF1 binding: blocks human UHRF1 binding to methylated DNA; inhibition, % at 4.4 µM; UHRF1 binding to methylated oligo, TR-FRET; actives 0.75% (n = 370,000); in the data active means inhibition above about 21%;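 further: UHRF1 SRA domain binding a hemimethylated CpG hairpin DNA probe; 0% = median of test compound wells and 100% = reference inhibitor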
Target sequence (Q96T88 whole entry, looked up, the tested form may be a part): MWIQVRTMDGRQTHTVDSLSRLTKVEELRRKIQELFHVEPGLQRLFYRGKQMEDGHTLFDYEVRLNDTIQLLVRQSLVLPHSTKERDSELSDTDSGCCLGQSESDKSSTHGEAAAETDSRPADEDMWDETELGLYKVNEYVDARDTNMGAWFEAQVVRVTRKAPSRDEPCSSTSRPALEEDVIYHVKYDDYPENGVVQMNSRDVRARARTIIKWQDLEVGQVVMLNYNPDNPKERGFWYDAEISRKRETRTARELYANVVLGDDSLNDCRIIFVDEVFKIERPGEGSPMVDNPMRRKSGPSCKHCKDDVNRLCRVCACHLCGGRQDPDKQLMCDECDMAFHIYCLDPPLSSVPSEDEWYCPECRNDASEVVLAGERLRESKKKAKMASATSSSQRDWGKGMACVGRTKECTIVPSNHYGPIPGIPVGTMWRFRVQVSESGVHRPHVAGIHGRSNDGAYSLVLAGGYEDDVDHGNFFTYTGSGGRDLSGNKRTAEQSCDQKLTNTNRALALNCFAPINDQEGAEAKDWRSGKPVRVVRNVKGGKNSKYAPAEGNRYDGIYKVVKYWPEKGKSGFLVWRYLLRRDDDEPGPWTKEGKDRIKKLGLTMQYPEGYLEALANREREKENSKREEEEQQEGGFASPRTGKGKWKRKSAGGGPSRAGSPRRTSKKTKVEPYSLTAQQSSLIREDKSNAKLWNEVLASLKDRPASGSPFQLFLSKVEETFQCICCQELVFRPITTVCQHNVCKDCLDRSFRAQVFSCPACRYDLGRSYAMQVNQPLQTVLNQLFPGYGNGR
MBD2 inh: MBD2-methylated oligo binding inhibition; Q9UBB5; TR-FRET, MBD2 binding to methylated oligonucleotide; inhibition, % at 4.4 µM; actives 0.31% (n = 370,000); AID 686964; in the data active means inhibition above about 13%
CASP6 VEID inh: caspase-6 (human) enzyme inhibition | inhibition, % at 12.5 µM | purified caspase-6, Z-VEID-R110 cleavage fluorescence | P55212 | actives 0.53% (n = 350,000);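 active means mean inhibition across replicates at least about 35%, with every replicate also reaching that limit, limit read from the data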;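 further: 0% = median of neutral control wells and 100% = no fluorescence left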
TDP2 absorb: TDP2 (human) inhibition, absorbance primary screen | O95551 | recombinant TDP2, T5PNP hydrolysis, p-nitrophenol absorbance 415 nm | inhibition, % at 12.8 µM | actives 0.34% (n = 370,000);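 active means inhibition above the mean of all tested compounds plus 3 SD, set per campaign, cut at about 25% in these data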;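 further: 0% = DMSO with enzyme and 100% = buffer with substrate but no TDP2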
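Test system: human TDP2 enzyme; Input: 120 nM TDP2 per well; Buffer or medium: Mg2+-containing Tris-HCl buffer, pH 7.5; Reagent: 5 mM T5PNP; Dosing: 12.8 µM single point, 1% DMSO; Incubation: reaction 2 h, 37 °C; Detection: p-Nitrophenol epi absorbance; Read-out: % inhibition relative to enzyme-containing and enzyme-free wells; Replicates: single well per compound.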
NSD2 inh: blocks human histone methyltransferase NSD2. AID 743445. inhibition, % at 12.5 µM. actives 0.54% (n = 310,000). NSD2 peptide methylation, AlphaScreen, 120 min; in the data active means inhibition above about 50%
LEDGF integ inh: blocks HIV-1 LEDGF/p75-dependent DNA integration. TR-FRET IN-LEDGF/p75 DNA integration, Eu/Cy5. inhibition, % at 3.7 µM. actives 0.64% (n = 370,000);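 active means inhibition above the screen-wide mean plus 3 SD, cut at about 13% in these data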;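 further: signal is the Cy5 over europium emission ratio at 671 and 618 nm; 0% = plate median of compound wells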
The depositor's hits bear a star. Sampled rows, rich in hits. Any-hit rate of the full collection: about 1.8%.

O=C1CN(S(=O)(=O)c2cc(Br)ccc2Br)CCN1 was read as UHRF1 binding -1, MBD2 inh -2, CASP6 VEID inh 3, TDP2 absorb -8, NSD2 inh -3 and LEDGF integ inh 0.
For COC(=O)c1cn(C(=O)c2ccccc2Cl)c2ccccc12 the results were UHRF1 binding 25*, MBD2 inh 0, CASP6 VEID inh 1, TDP2 absorb 8, NSD2 inh -21 and LEDGF integ inh 0.
`CCOC(=O)C1=C(O)/C(=C/c2ccc(OCC(=O)O)c(OC)c2)SC1=Nc1ccc(OCC)cc1` gave UHRF1 binding 3, MBD2 inh -2, CASP6 VEID inh 37*, TDP2 absorb -3, NSD2 inh 6 and LEDGF integ inh 2.
Screening COc1cccc(N2CCN(C(=O)c3ccc(CS(=O)c4ccccc4C)o3)CC2)c1 (stereo not drawn) returned UHRF1 binding 1, MBD2 inh 2, CASP6 VEID inh 2, TDP2 absorb -11, NSD2 inh 0 and LEDGF integ inh 2.
O=C(COC(=O)c1cccc(Br)c1)NCc1ccco1 was read as UHRF1 binding 13, MBD2 inh 11, CASP6 VEID inh 65*, TDP2 absorb 8, NSD2 inh -7 and LEDGF integ inh 5.
COC(=O)c1ccc2nc(C3CCCCC3)c(Cc3ccccc3C(F)(F)F)n2c1 was read as UHRF1 binding 17, MBD2 inh 11, CASP6 VEID inh -2, TDP2 absorb -5 and LEDGF integ inh 3.
`COc1ccc2c3c([nH]c2c1)[C@@H](CO)N(C(=O)Nc1ccc(F)cc1)CC31CN(C(=O)Nc2ccc3c(c2)OCO3)C1` gave CASP6 VEID inh 1.
Screening CC(C)c1ccc(C(=O)N2CCCC(c3cc(C(=O)Nc4ccccc4Cl)no3)C2)cc1 (stereo not drawn) returned UHRF1 binding 2, MBD2 inh 4, CASP6 VEID inh 57*, TDP2 absorb -13, NSD2 inh 3 and LEDGF integ inh 4.
Screening O=C(Nc1nncs1)c1cccnc1Cl returned UHRF1 binding 25*, MBD2 inh 10, TDP2 absorb 12, NSD2 inh -2 and LEDGF integ inh -1.
Screening CCCN(C)C[C@H]1OCCCC[C@@H](C)Oc2ccc(NS(=O)(=O)c3cccs3)cc2C(=O)N([C@H](C)CO)C[C@@H]1C returned CASP6 VEID inh -2.
Screening C=CC[C@H](CC(=O)NCCO)C(=O)N[C@H](C)COC(=O)[C@@H](CC=C)Cc1ccc(F)cc1 returned UHRF1 binding 4, MBD2 inh 3, CASP6 VEID inh -2, TDP2 absorb -10 and LEDGF integ inh -6.
Screening O=[N+]([O-])c1cccc2c1ccc1ncccc12 returned UHRF1 binding 49*, MBD2 inh -2, CASP6 VEID inh 1, TDP2 absorb -2, NSD2 inh 1 and LEDGF integ inh -2.
COc1ccc2c(c1)c(=O)oc1cc(OCC(=O)NC3CCCCC3)ccc12 was read as UHRF1 binding 25*, MBD2 inh 10, TDP2 absorb -12, NSD2 inh 3 and LEDGF integ inh 5.
`O=C(NC12CC3CC(CC(C3)C1)C2)c1ccc(-c2ccc(Cl)cc2)o1` gave UHRF1 binding -6, MBD2 inh 4, CASP6 VEID inh -5, TDP2 absorb 4, NSD2 inh -4 and LEDGF integ inh -1.
For C#CCOCCOCCOCCNc1nc(N2CCN(C(=O)[C@H](CCC(=O)O)n3cc(CN)nn3)CC2)nc(N2CCN(C(=O)[C@H](CCC(=O)O)n3cc([C@@H](N)[C@H](C)CC)nn3)CC2)n1 the results were UHRF1 binding 22*, MBD2 inh 6, CASP6 VEID inh -2, TDP2 absorb -6 and LEDGF integ inh 8.
For COc1ccc(CCC(=O)Nc2ccc(C)c(S(=O)(=O)N(C)C)c2)cc1OC the results were UHRF1 binding 1, MBD2 inh -3, TDP2 absorb -9, NSD2 inh -1 and LEDGF integ inh 1.
`C[C@@H]1CN([C@H](C)CO)C(=O)c2cc(NS(=O)(=O)c3cn(C)cn3)ccc2O[C@@H](C)CCCCO[C@@H]1CN(C)C(=O)CCCN(C)C` gave CASP6 VEID inh 36*.
C#CCOc1ccc(/C=C2/C(=O)N(c3ccc(S(N)(=O)=O)cc3)N=C2C)cc1OC was read as UHRF1 binding -1, MBD2 inh -1, CASP6 VEID inh 39*, TDP2 absorb 0, NSD2 inh 5 and LEDGF integ inh 5.
CCCN(C(=O)c1ccc2c(SCC(=O)O)c3c(nc2c1)CCC3)c1cccc(C)c1 was read as UHRF1 binding -3, MBD2 inh -7, CASP6 VEID inh 65*, TDP2 absorb -11, NSD2 inh 18 and LEDGF integ inh 3.
`O=C(O)c1cccc(N2C(=O)C3CC=CCC3C2=O)c1` (stereo not drawn) gave UHRF1 binding 4, MBD2 inh 4, TDP2 absorb -2, NSD2 inh 31 and LEDGF integ inh 0.
Screening CCc1ccc(NC(=O)C(=O)NCC(O)c2ccccc2)cc1 (stereo not drawn) returned UHRF1 binding 52*, MBD2 inh -4, CASP6 VEID inh 2, TDP2 absorb -21, NSD2 inh -3 and LEDGF integ inh -1.
`O=C(NNC(=O)c1cccs1)c1ccc([N+](=O)[O-])cc1` gave UHRF1 binding 21*, MBD2 inh -1, CASP6 VEID inh 0, TDP2 absorb -15, NSD2 inh 1 and LEDGF integ inh 3.
Cc1cnc(C(=O)OCC(=O)N2C(C)CCCC2C)cn1 (stereo not drawn) was read as UHRF1 binding 24*, MBD2 inh -1, CASP6 VEID inh 3, TDP2 absorb -1, NSD2 inh -4 and LEDGF integ inh -3.
Screening Cc1ccc(C(=O)NCC(=O)N(C)CC(=O)Nc2c(Cl)cccc2Cl)s1 returned UHRF1 binding 23*, MBD2 inh -5, CASP6 VEID inh 11, TDP2 absorb -15 and LEDGF integ inh -1.
For O=C(Nc1ccc(F)cc1)N[C@H]1CC[C@@H](CC(=O)N2CCOCC2)O[C@H]1CO the results were CASP6 VEID inh -1.
For CSCCC(NC(=O)c1ccccc1Cl)C(=O)N1CCCCC1 (stereo not drawn) the results were UHRF1 binding 41*, MBD2 inh 1, CASP6 VEID inh -3, TDP2 absorb 7, NSD2 inh -3 and LEDGF integ inh -2.
CO[C@@H]1CN(C)C(=O)c2cc(NC(=O)CC(F)(F)F)ccc2OC[C@@H](C)N(C(C)=O)C[C@@H]1C was read as CASP6 VEID inh -2.
